# In ChEMBL document CHEMBL1153963, “Phenanthrene-based tylophorine-1 (PBT-1) inhibits lung cancer cell growth through the Akt and NF-kappaB pathways” (J Med Chem, 2009):
# Calls of active or inactive are those of the source. No cut-off for these calls is given here.
# Columns and labels:
# CL1-0 [1] = assay: Inhibition of TNF-alpha-induced NF-kappaB transcriptional in human CL1-0 cells by luciferase reporter gene assay; assay type: cell-based
# Outline: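 CL1-0 cells transiently co-transfected with pNF-κB-Luc (0.2 µg) and pSV-β-galactosidase (1 µg) via lipofectamine; after 20 h switched to serum-free medium, pretreated 1 h, then stimulated with TNF-α for 4 h; luciferase normalized to β-galactosidase; n=3 independent transfections, mean ± SD.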
# [2] = biological target: RAC-alpha serine/threonine-protein kinase (Homo sapiens) (UniProt P31749); assay: Inhibition of TNF-alpha-induced AKT activation in human CL1-0 cells by Western blot; assay type: cell-based
# Outline: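 CL1-0 (and A549) cells serum-starved overnight, pretreated at various concentrations, then TNF-α stimulated for 4 h; extracts immunoblotted for p-Akt, Akt, IKKα, p-IKKα/β; representative blot shown.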
# CL1-0 [3] = assay: Decrease in COX2 protein level in TNF-alpha-stimulated human CL1-0 cells by Western blot; assay type: functional, cell-based
# Outline: (§1)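 CL1-0 cells serum-starved overnight, pretreated with various drug concentrations, then stimulated with TNF-α for 4 h. Lysates (50 µg) resolved by 10% SDS-PAGE, blotted, probed with specific antibodies in TBS pH 7.5/0.05% Tween 20/5% milk, HRP secondaries, chemiluminescent film detection; a representative blot shown.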
# [4] = biological target: T1, Inhibitor of nuclear factor kappa-B kinase subunit beta (Homo sapiens) (UniProt O14920); assay: Effect on IKK-beta activity in TNF-alpha-stimulated human CL1-0 cells by Western blot; assay type: cell-based; outline: as §1
# T1 sequence (whole entry): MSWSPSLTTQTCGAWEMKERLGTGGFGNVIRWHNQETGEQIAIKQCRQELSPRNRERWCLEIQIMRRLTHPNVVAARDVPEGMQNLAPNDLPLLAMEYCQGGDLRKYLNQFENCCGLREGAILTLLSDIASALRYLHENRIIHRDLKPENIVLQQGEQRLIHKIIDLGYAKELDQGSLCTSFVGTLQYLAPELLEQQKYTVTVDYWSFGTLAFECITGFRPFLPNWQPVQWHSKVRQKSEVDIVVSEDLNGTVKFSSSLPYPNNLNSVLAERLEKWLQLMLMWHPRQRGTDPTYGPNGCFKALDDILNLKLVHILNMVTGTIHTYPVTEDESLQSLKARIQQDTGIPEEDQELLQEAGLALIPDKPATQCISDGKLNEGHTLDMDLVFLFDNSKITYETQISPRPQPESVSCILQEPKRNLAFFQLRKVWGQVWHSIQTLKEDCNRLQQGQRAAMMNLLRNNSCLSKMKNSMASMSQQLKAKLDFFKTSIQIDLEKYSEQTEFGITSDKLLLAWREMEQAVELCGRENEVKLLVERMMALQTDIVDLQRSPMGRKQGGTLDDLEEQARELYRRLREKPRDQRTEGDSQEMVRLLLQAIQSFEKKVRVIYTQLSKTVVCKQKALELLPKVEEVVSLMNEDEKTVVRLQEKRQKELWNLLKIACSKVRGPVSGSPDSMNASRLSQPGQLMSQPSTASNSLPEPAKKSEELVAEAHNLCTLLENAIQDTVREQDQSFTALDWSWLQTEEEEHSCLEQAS
# A549 [5] = assay: Decrease in RelA binding affinity to NF-kappaB response element on COX2 promoter in human A549 cells by chromatin immunoprecipitation assay; assay type: functional, cell-based
# Outline: (§2)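 A549 cells, untreated or treated with drug plus TNF-α for 4 h, cross-linked with 1% formaldehyde (quenched with 0.125 M glycine), lysed, sonicated 12 W for 45 s, immunoprecipitated overnight at 4 °C with anti-RelA, anti-p50 or anti-RelB, collected on protein A/G beads. Cross-links reversed at 65 °C overnight; COX-2 promoter (nt -359 to +106) PCR-amplified 35 cycles, 2% agarose gel, input chromatin as control.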
# A549 [6] = assay: Decrease in NF-kappaB1 binding affinity to NF-kappaB response element on COX2 promoter in human A549 cells by chromatin immunoprecipitation assay; assay type: functional, cell-based; outline: as §2
# A549 [7] = assay: Decrease in […] binding affinity to NF-kappaB response element on COX2 promoter in human A549 cells at >0.25 ug/mL by chromatin immunoprecipitation assay; assay type: functional, cell-based; outline: as §2
# [8] = Cell cycle arrest in human CL1-0 cells assessed as decrease in accumulation at G0/G1 phase by flow cytometry; assay type: functional, cell-based; settings: TDE = time-dependent effect
# Outline: (§3)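 CL1-0 cells seeded at 2×10^5 per 60 mm dish, incubated 24 h, then exposed to various drug concentrations for 2, 6, 12, 16 or 24 h. Harvested cells fixed in cold 70% ethanol at 4 °C for 16 h, treated with RNase A (20 µg/mL, 37 °C, 30 min), stained with propidium iodide (50 µg/mL, 4 °C, 30 min), analysed at once by flow cytometry for phase distribution.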
# [9] = Cell cycle arrest in human CL1-0 cells assessed as increase in accumulation at G2/M phase by flow cytometry; assay type: functional, cell-based; settings: TDE = time-dependent effect; outline: as §3
# [10] = Cell cycle arrest in human CL1-0 cells assessed as accumulation at G0/G1 phase after 6 hrs by flow cytometry; assay type: functional, cell-based; outline: as §3
# [11] = Cell cycle arrest in human CL1-0 cells assessed as accumulation at G0/G1 phase after 16 hrs by flow cytometry; assay type: functional, cell-based; outline: as §3
# [12] = Cell cycle arrest in human CL1-0 cells assessed as accumulation at S phase after 2 hrs by flow cytometry; assay type: functional, cell-based; outline: as §3
# [13] = Cell cycle arrest in human CL1-0 cells assessed as accumulation at S phase after 6 hrs by flow cytometry; assay type: functional, cell-based; outline: as §3
# [14] = Cell cycle arrest in human CL1-0 cells assessed as accumulation at S phase after 12 hrs by flow cytometry; assay type: functional, cell-based; outline: as §3
# [15] = Cell cycle arrest in human CL1-0 cells assessed as accumulation at S phase after 16 hrs by flow cytometry; assay type: functional, cell-based; outline: as §3
# [16] = Cell cycle arrest in human CL1-0 cells assessed as accumulation at S phase after 24 hrs by flow cytometry; assay type: functional, cell-based; outline: as §3
# [17] = Cell cycle arrest in human CL1-0 cells assessed as accumulation at G2/M phase after 6 hrs by flow cytometry; assay type: functional, cell-based; outline: as §3
# [18] = Cell cycle arrest in human CL1-0 cells assessed as accumulation at G2/M phase after 12 hrs by flow cytometry; assay type: functional, cell-based; outline: as §3
# [19] = Cell cycle arrest in human CL1-0 cells assessed as accumulation at G2/M phase after 16 hrs by flow cytometry; assay type: functional, cell-based; outline: as §3
# [20] = Cell cycle arrest in human CL1-0 cells assessed as accumulation at G2/M phase after 24 hrs by flow cytometry; assay type: functional, cell-based; outline: as §3
# CL1-0 [21] = assay: Induction of cyclin D1 protein accumulation in human CL1-0 cells at 0.5 ug/mL after 24 hrs by Western blot; assay type: functional, cell-based
# Outline: (§4)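 CL1-0 cells exposed to rising concentrations for 24 h, or to 0.5 µg/mL over a time course; 50 µg lysate resolved by 10% SDS-PAGE, blotted, probed with cyclin/CDK-inhibitor antibodies in TBS-Tween/5% milk, HRP secondary, chemiluminescent film detection.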
# CL1-0 [22] = assay: Effect on cyclin A protein expression in human CL1-0 cells at 0.5 ug/mL after 24 hrs by Western blot; assay type: functional, cell-based; outline: as §4
# CL1-0 [23] = assay: Effect on cyclin E protein expression in human CL1-0 cells at 0.5 ug/mL after 24 hrs by Western blot; assay type: functional, cell-based; outline: as §4
# CL1-0 [24] = assay: Effect on p21 protein expression in human CL1-0 cells at 0.5 ug/mL after 24 hrs by Western blot; assay type: functional, cell-based; outline: as §4
# Sequence of RAC-alpha serine/threonine-protein kinase (Homo sapiens) (P31749 whole entry): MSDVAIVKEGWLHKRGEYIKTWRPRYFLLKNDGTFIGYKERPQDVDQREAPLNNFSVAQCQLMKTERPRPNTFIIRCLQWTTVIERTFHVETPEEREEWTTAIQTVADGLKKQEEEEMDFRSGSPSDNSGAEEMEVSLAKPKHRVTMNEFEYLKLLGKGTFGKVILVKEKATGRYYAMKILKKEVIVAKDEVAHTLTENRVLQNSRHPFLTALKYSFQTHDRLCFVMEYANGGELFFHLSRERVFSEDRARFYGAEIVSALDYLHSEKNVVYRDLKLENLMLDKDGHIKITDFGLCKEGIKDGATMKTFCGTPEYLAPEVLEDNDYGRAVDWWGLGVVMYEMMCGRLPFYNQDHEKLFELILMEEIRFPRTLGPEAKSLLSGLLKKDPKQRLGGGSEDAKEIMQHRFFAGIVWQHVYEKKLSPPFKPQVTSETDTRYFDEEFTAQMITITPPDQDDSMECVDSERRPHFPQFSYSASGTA
structure (smiles),measurement,setting,value
COc1ccc2c(CN3CCC(CO)CC3)cc3cc4c(cc3c2c1)OCO4,Activity,CL1-0 [1],Dose-dependent effect
same,Activity,[2],Active
same,Activity,CL1-0 [3],Active
same,Activity,[4],inactive
same,Activity,A549 [5],Active
same,Activity,A549 [6],Active
same,Activity,A549 [7],Active
same,Activity,[8],tde
same,Activity,[9],tde
same,Activity,[10],52.5%
same,Activity,[11],20.4%
same,Activity,[12],15.1%
same,Activity,[13],15.8%
same,Activity,[14],23.9%
same,Activity,[15],34.1%
same,Activity,[16],43.8%
same,Activity,[17],24.3%
same,Activity,[18],27%
same,Activity,[19],33.6%
same,Activity,[20],20.9%
same,Activity,CL1-0 [21],Active
same,Activity,CL1-0 [22],inactive
same,Activity,CL1-0 [23],inactive
same,Activity,CL1-0 [24],inactive
